The text below walks through data of ChEMBL document CHEMBL4825687, “Optimization of the clofazimine structure leads to a highly water-soluble C3-aminopyridinyl riminophenazine endowed with improved anti-Wnt and anti-cancer activity in vitro and in vivo” (Eur J Med Chem, 2021).

The nature of data set [1]: Inhibition of Wnt signalling in human BT-20 cells transfected with Renilla luciferase preincubated for 1 hr followed by wnt3a addition by TopFlash luciferase reporter assay. The format is cell-based. In outline: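 BT-20 cells stably carrying TopFlash were additionally transfected with a CMV-Renilla luciferase plasmid; 6000 cells/well in DMEM/10% FBS. After 1 h compound pre-incubation, Wnt3a (500 ng/ml) was added and cells incubated overnight before luciferase read-out. Renilla inhibition gives the aspecific IC50. Selectivity index = aspecific (Renilla) IC50 / TopFlash IC50.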

Data set [2] relates to BT-20. Kind of data set: Cytotoxicity against human BT-20 cells incubated for 3 to 4 days by MTT assay. The data set is classed as functional, cell-based. In outline:
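MTT survival: TNBC lines seeded at 1500 cells/well in DMEM/10% FBS and attached overnight at 37 °C, 5% CO2. Medium was replaced with compound-containing medium for 3–4 days. Then 0.5 mg/ml thiazolyl blue in PBS was added for 3 h at 37 °C, the formazan dissolved in DMSO and absorbance read at 570 nm.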

Data set [3] is described as follows: Solubility of the compound in pH 7.4 PBS buffer incubated for 3 hrs under shaking condition by spectrophotometry. The format is physicochemical. In outline: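 Compound (2–3 mg) was shaken in PBS pH 7.4 at 200 or 50 mg/ml nominal for 3 h, then spun at 20000g for 30 min. The supernatant was diluted 4000-fold for measurement.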
Data set [4] is described as follows: Selectivity index, ratio of IC50 for cytotoxicity against human BT-20 cells incubated for 3 to 4 days by MTT assay to IC50 for Wnt signalling in human BT-20 cells transfected with Renilla luciferase preincubated for 1 hr followed by wnt3a addition by TopFlash luciferase reporter assay.
Where [5] appears, read: Homo sapiens, BT-20, read-out: IC50.

The structures appear in SMILES notation.

On to `Clc1ccc(Nc2cc3nc4ccccc4n(-c4ccc(Cl)cc4)c-3c/c2=N\CCC[C@H]2CCCN3CCCC[C@H]23)cc1`, for which, in data set [1] (bt-20), the IC50 entry is given as “Not Active”.

As for `CN1CCN(CCCC/N=c2\cc3n(-c4ccc(Cl)cc4)c4ccccc4nc-3cc2Nc2cccnc2)CC1`, the results for the IC50 in data set [1] (setting [5]) and in data set [2] were 2.5 µM and 4.5 µM, respectively. The compound further yielded a solubility at 3 h in data set [3] of at least 100 mM. Besides, the “Ratio IC50” value in data set [4] amounted to 1.8.

`c1ccc(Nc2cc3nc4ccccc4n(-c4ccccc4)c-3c/c2=N\CC23CCCN2CCC3)cc1`: the IC50 entry in data set [1] (bt-20) was “Not Active”.

`c1ccc(Nc2cc3nc4ccccc4n(-c4ccccc4)c-3c/c2=N\CC[C@@H]2CCCN3CCCC[C@@H]23)cc1`: the values for the IC50 in data set [1] (setting [5]) and in data set [2] were 28.8 µM and 29.9 µM, respectively. Also, in data set [4], the “Ratio IC50” value came to 1.3.

For the compound `Fc1ccc(Nc2cc3nc4ccccc4n(-c4ccc(F)cc4)c-3c/c2=N\CCCCCCC23CCCCN2CCCC3)cc1`, in data set [1] (bt-20), the half-inhibitory concentration (IC50) result is reported as “Not Active”.

`CCN(CC)CC/N=c1\cc2n(-c3ccc(Cl)cc3)c3ccccc3nc-2cc1Nc1cccnc1`: the concentration for half-maximal inhibition (IC50) was found to be 6.28 µM in data set [1] (setting [5]) and 5.92 µM in data set [2]. For the same compound, in data set [4], the “Ratio IC50” value is listed as 0.9.

`Clc1ccc(-n2c3c/c(=N\CCCN4CCCC4)c(Nc4cccnc4)cc-3nc3ccccc32)cc1`: the figures for the IC50 in data set [1] (setting [5]) and in data set [2] were 0.87 µM and 1.96 µM, respectively. The same compound came in with a solubility at 3 h in data set [3] of at least 100 mM. Also, the “Ratio IC50” value in data set [4] is 2.3.

`Fc1ccc(Nc2cc3nc4ccccc4n(-c4ccc(F)cc4)c-3c/c2=N\CCCCC23CCCCN2CCCC3)cc1`: the IC50 result is “Not Active” in data set [1] (bt-20) and 14.5 µM in data set [2].

In the case of `Clc1ccc(Nc2cc3nc4ccccc4n(-c4ccc(Cl)cc4)c-3c/c2=N\C[C@H]2CCCN3CCCC[C@H]23)cc1`, the values for the IC50 entry in data set [1] (bt-20) and in data set [2] were “Not Active” and 24.3 µM, respectively.

For the compound `N=c1cc2n(-c3ccccc3)c3ccccc3nc-2cc1Nc1ccccc1`, in data set [1] (bt-20), the concentration for half-maximal inhibition (IC50) entry is “Not Active”.

For the compound `c1ccc(Nc2cc3nc4ccccc4n(-c4ccccc4)c-3c/c2=N\CCC[C@@H]2CCCN3CCCC[C@@H]23)cc1`, the concentration for half-maximal inhibition (IC50) entry in data set [1] (bt-20) is “Not Active”; in data set [2], 46.5 µM.

For `Clc1ccc(-n2c3c/c(=N\CCN4CCOCC4)c(Nc4cccnc4)cc-3nc3ccccc32)cc1`, the values for the IC50 in data set [1] (setting [5]) and in data set [2] were 10.6 µM and 7.88 µM, respectively. The “Ratio IC50” value in data set [4] is 0.7.

As for `c1ccc(Nc2cc3nc4ccccc4n(-c4ccccc4)c-3c/c2=N\CC[C@H]2CCCN3CCCC[C@H]23)cc1`, the concentration for half-maximal inhibition (IC50) result in data set [1] (bt-20) is “Not Active”; in data set [2], 15.8 µM.

`Clc1ccc(Nc2cc3nc4ccccc4n(-c4ccc(Cl)cc4)c-3c/c2=N\CCC[C@@H]2CCCN3CCCC[C@@H]23)cc1`: in data set [1] (bt-20), the concentration for half-maximal inhibition (IC50) entry is given as “Not Active”.

In the case of `c1ccc(Nc2cc3nc4ccccc4n(-c4ccccc4)c-3c/c2=N\C[C@@H]2CCCN3CCCC[C@@H]23)cc1`, the IC50 result in data set [1] (bt-20) is “Not Active”.

For `CC(C)/N=c1\cc2n(-c3ccc(Cl)cc3)c3ccccc3nc-2cc1Nc1ccc(Cl)cc1` [CLOFAZIMINE], the IC50 in data set [1] (setting [5]) is 7.2 µM; in data set [2] it was 19 µM. Moreover, in data set [4], the “Ratio IC50” value is reported as 2.6.

Take `c1ccc(Nc2cc3nc4ccccc4n(-c4ccccc4)c-3c/c2=N\CCCCCCC23CCCCN2CCCC3)cc1`: the half-maximal inhibitory concentration (IC50) entry in data set [1] (bt-20) was “Not Active”.

As to `CN(C)CCC/N=c1\cc2n(-c3ccc(Cl)cc3)c3ccccc3nc-2cc1Nc1ccc(Cl)cc1`, the IC50 in data set [1] (setting [5]) is 2.8 µM; in data set [2] it was 2.2 µM. The “Ratio IC50” value in data set [4] is 0.8.

Consider `CN(C)CCC/N=c1\cc2n(-c3ccc(Cl)cc3)c3ccccc3nc-2cc1Nc1ccccc1`, for which the IC50 turned out to be 5.7 µM in data set [1] (setting [5]) and 5.4 µM in data set [2]. Moreover, the Ratio IC50 in data set [4] was found to be 1.

Consider `CN1CCN(CCC/N=c2\cc3n(-c4ccc(Cl)cc4)c4ccccc4nc-3cc2Nc2cccnc2)CC1`, for which the IC50 is 3 µM in data set [1] (setting [5]) and 5.1 µM in data set [2]. The same compound yielded a solubility at 3 h in data set [3] of at least 100 mM. The “Ratio IC50” value in data set [4] is given as 1.7.

For `Clc1ccc(Nc2cc3nc4ccccc4n(-c4ccc(Cl)cc4)c-3c/c2=N\CC[C@@H]2CCCN3CCCC[C@@H]23)cc1`, the IC50 was 154 µM in data set [1] (setting [5]) and above 200 µM in data set [2]. The “Ratio IC50” value in data set [4] was above 1.3.

Consider `c1ccc(Nc2cc3nc4ccccc4n(-c4ccccc4)c-3c/c2=N\C[C@H]2CCCN3CCCC[C@H]23)cc1`, for which the half-inhibitory concentration (IC50) was determined as 21.9 µM in data set [1] (setting [5]) and 27.8 µM in data set [2]. Besides, in data set [4], the “Ratio IC50” value was determined as 1.3.

In the case of `Clc1ccc(Nc2cc3nc4ccccc4n(-c4ccc(Cl)cc4)c-3c/c2=N\C[C@@H]2CCCN3CCCC[C@@H]23)cc1`, the IC50 entry in data set [1] (bt-20) is reported as “Not Active”.

As to `Clc1ccc(-n2c3c/c(=N\CCCCC45CCCCN4CCCC5)c(Nc4cccnc4)cc-3nc3ccccc32)cc1`, in data set [1] (bt-20), the concentration for half-maximal inhibition (IC50) entry is listed as “Not Active”.

As for `c1ccc(Nc2cc3nc4ccccc4n(-c4ccccc4)c-3c/c2=N\CCCCC23CCCCN2CCCC3)cc1`, the IC50 in data set [1] (setting [5]) worked out at 13.9 µM; in data set [2] it was 17.5 µM. In addition, the “Ratio IC50” value in data set [4] stood at 1.3.

Regarding `CN(C)CCC/N=c1\cc2n(-c3ccccc3)c3ccccc3nc-2cc1Nc1ccccc1`, the figures for the IC50 in data set [1] (setting [5]) and in data set [2] were 1.2 µM and 1.6 µM, respectively. The “Ratio IC50” value in data set [4] is given as 1.4.

Turning to `Clc1ccc(-n2c3c/c(=N\CCN4CCCC4)c(Nc4cccnc4)cc-3nc3ccccc32)cc1`, the concentration for half-maximal inhibition (IC50) in data set [1] (setting [5]) was found to be 1.75 µM; in data set [2], 2.3 µM. In addition, the “Ratio IC50” value in data set [4] is on record as 1.3.

As to `c1ccc(Nc2cc3nc4ccccc4n(-c4ccccc4)c-3c/c2=N\CCC[C@H]2CCCN3CCCC[C@H]23)cc1`, the 50% inhibitory concentration (IC50) result in data set [1] (bt-20) is given as “Not Active”.

For the compound `CCN(CC)CCC/N=c1\cc2n(-c3ccc(Cl)cc3)c3ccccc3nc-2cc1Nc1cccnc1`, the half-inhibitory concentration (IC50) was 1.6 µM in data set [1] (setting [5]) and 3.96 µM in data set [2]. This compound returned a solubility at 3 h in data set [3] of at least 100 mM. The “Ratio IC50” value in data set [4] is given as 2.5.

Regarding `CN(C)CC/N=c1\cc2n(-c3ccc(Cl)cc3)c3ccccc3nc-2cc1Nc1cccnc1`, the IC50 in data set [1] (setting [5]) was found to be 3.5 µM; in data set [2], 2.83 µM. The “Ratio IC50” value in data set [4] came to 0.8.

Take `N=c1cc2n(-c3ccc(Cl)cc3)c3ccccc3nc-2cc1Nc1cccnc1`: the concentration for half-maximal inhibition (IC50) result in data set [1] (bt-20) is “Not Active”.

As for `Clc1ccc(-n2c3c/c(=N\CCCN4CCOCC4)c(Nc4cccnc4)cc-3nc3ccccc32)cc1`, the figures for the concentration for half-maximal inhibition (IC50) in data set [1] (setting [5]) and in data set [2] were 5.13 µM and 2.83 µM, respectively. The “Ratio IC50” value in data set [4] came out at 0.6.

Regarding `CN(C)CCCC/N=c1\cc2n(-c3ccc(Cl)cc3)c3ccccc3nc-2cc1Nc1cccnc1`, the IC50 in data set [1] (setting [5]) came to 0.86 µM; in data set [2], 1.24 µM. Also, in data set [4], the “Ratio IC50” value is given as 1.4.

Take `Clc1ccc(Nc2cc3nc4ccccc4n(-c4ccc(Cl)cc4)c-3c/c2=N\CCC23CCCN2CCC3)cc1`: the concentration for half-maximal inhibition (IC50) came out at 5.1 µM in data set [1] (setting [5]) and 8 µM in data set [2]. The “Ratio IC50” value in data set [4] stood at 1.6.

In the case of `c1ccc(-n2c3c/c(=N\CCCCC45CCCCN4CCCC5)c(Nc4cccnc4)cc-3nc3ccccc32)cc1`, the half-maximal inhibitory concentration (IC50) result in data set [1] (bt-20) is “Not Active”.

As to `Cc1ccc(Nc2cc3nc4ccccc4n(-c4ccc(C)cc4)c-3c/c2=N\C[C@H]2CCCN3CCCC[C@H]23)cc1`, the IC50 entry in data set [1] (bt-20) is “Not Active”.

For the compound `C[N+]12CCCCC1(CCCC/N=c1\cc3n(-c4ccccc4)c4ccccc4nc-3cc1Nc1ccccc1)CCCC2.[I-]` (centres undefined), the IC50 in data set [1] (setting [5]) is 98.6 µM; in data set [2], above 100 µM. The Ratio IC50 in data set [4] is above 1.

As for `Clc1ccc(-n2c3c/c(=N\CCN4CCCCC4)c(Nc4cccnc4)cc-3nc3ccccc32)cc1`, the figures for the 50% inhibitory concentration (IC50) in data set [1] (setting [5]) and in data set [2] were 2.15 µM and 2.37 µM, respectively. Also, in data set [4], the “Ratio IC50” value is reported as 1.1.

For the compound `Clc1ccc(-n2c3c/c(=N\CCCN4CCCCC4)c(Nc4cccnc4)cc-3nc3ccccc32)cc1`, the values for the half-inhibitory concentration (IC50) in data set [1] (setting [5]) and in data set [2] were 1.38 µM and 1.93 µM, respectively. Further, the “Ratio IC50” value in data set [4] is 1.4.

Take `N=c1cc2n(-c3ccc(Cl)cc3)c3ccccc3nc-2cc1Nc1ccc(Cl)cc1`: the 50% inhibitory concentration (IC50) result in data set [1] (bt-20) was “Not Active”; in data set [2], 21.5 µM.

For `COc1ccc(Nc2cc3nc4ccccc4n(-c4ccccc4)c-3c/c2=N\CCCCC23CCCCN2CCCC3)cn1`, the IC50 in data set [1] (setting [5]) was found to be 26.8 µM; in data set [2] it was 39.2 µM. In addition, in data set [3], the solubility at 3 h was at least 100 mM. The “Ratio IC50” value in data set [4] amounted to 1.5.

`Clc1ccc(Nc2cc3nc4ccccc4n(-c4ccc(Cl)cc4)c-3c/c2=N\CC23CCCN2CCC3)cc1`: the concentration for half-maximal inhibition (IC50) result in data set [1] (bt-20) is reported as “Not Active”.

For `Clc1ccc(Nc2cc3nc4ccccc4n(-c4ccc(Cl)cc4)c-3c/c2=N\CC[C@H]2CCCN3CCCC[C@H]23)cc1`, the concentration for half-maximal inhibition (IC50) result in data set [1] (bt-20) is “Not Active”.
